Measurements collected from several papers.
Lines come from different studies, so protocols differ.
Target: Mu-type opioid receptor (OPRM1, Homo sapiens, UniProt P35372)

CC(=O)Nc1ccccc1-c1cnc2c(c1)C[C@@]1(OCCCc3ccccc3)[C@H]3Cc4ccc(O)c5c4[C@@]1(CCN3CC1CC1)[C@H]2O5 — Ki (cell-free assay): 141 nM
Cc1cc(O)cc(C)c1C[C@H](N)C(=O)N1Cc2ccccc2C[C@@H]1C(=O)NCC(=O)NCc1ccccc1 — Ki (ligand displacement, radioligand; cell membranes): 0.068 nM
CC(NCCc1ccc(O)cc1)C(O)c1ccc(O)cc1 (stereo not shown) — IC50 (ligand displacement): 9180 nM
CCCCC/C=C\C/C=C\C/C=C\CCCCC(=O)O — Ki (ligand displacement, radioligand; cell membranes): 22700 nM
Cc1cccc(C)c1-c1cnc2c(c1)C[C@@]1(OCCCc3ccccc3)[C@H]3Cc4ccc(O)c5c4[C@@]1(CCN3CC1CC1)[C@H]2O5 — Ki (cell-free assay): ~200 nM
Clc1ccc(CSc2nnc(-c3ccccn3)n2Cc2ccco2)cc1Cl — EC50 (β-arrestin recruitment, agonist, imaging): > 32000 nM
CCCO[C@@]12Cc3cc(-c4ccccc4)cnc3[C@@H]3Oc4c(O)ccc5c4[C@@]31CCN(CC1CC1)[C@@H]2C5 — Ki (cell-free assay): 499 nM
CC(Cc1ccccc1)NCCC(c1ccccc1)c1ccccc1 (stereo not shown) — IC50 (ligand displacement, radioligand): 1800 nM
COc1ccc2c(c1)[C@]13CCCC[C@@H]1[C@H](C2)N(C)CC3 — IC50 (ligand displacement, radioligand): 1700 nM
Cc1cc(O)cc(C)c1C[C@H](N)C(=O)N1Cc2ccccc2C[C@H]1C(=O)NCC(=O)NCc1ccc(N)cc1 — Ki (ligand displacement, radioligand; cell membranes): 34 nM
c1ccc([C@]2(CCN[C@H]3CCOc4ccccc43)CCOC3(CCCC3)C2)nc1 — EC50 (cAMP, agonist, luciferase): 1.6 nM
CCCCCCCCC[C@@H]1CC(=O)NCC(=O)N[C@H](Cc2ccc(O)cc2)C(=O)NCC(=O)N[C@@H](Cc2ccccc2)C(=O)O1 — Ki (ligand displacement, radioligand): 6400 nM
Cc1cc(O)cc(C)c1C[C@H](N)C(=O)N1Cc2ccccc2C[C@H]1C(=O)NCC(=O)NCc1ccc(Cl)cc1 — Ki (ligand displacement, radioligand; cell membranes): 2.9 nM
